Results on 4 molecules are retold here after ChEMBL document CHEMBL3621043, “Discovery and Optimization of Novel, Selective Histone Methyltransferase SET7 Inhibitors by Pharmacophore- and Docking-Based Virtual Screening” (J Med Chem, 2015).

Test [1] has as its target T1, Histone-lysine N-methyltransferase SETD7 (Homo sapiens, UniProt Q8WTS6).
T1 sequence (Q8WTS6 whole entry): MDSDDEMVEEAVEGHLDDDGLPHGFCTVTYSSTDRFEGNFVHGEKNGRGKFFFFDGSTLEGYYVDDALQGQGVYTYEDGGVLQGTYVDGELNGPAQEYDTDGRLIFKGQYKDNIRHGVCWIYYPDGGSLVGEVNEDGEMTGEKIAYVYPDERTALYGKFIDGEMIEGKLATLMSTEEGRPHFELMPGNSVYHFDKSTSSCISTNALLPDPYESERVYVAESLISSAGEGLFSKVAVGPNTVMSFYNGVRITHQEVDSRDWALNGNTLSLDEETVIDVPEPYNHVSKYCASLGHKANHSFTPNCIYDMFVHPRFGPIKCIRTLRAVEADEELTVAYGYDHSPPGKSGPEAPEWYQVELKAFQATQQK
Put plainly: Inhibition of SET7 (unknown origin). A digest of the protocol: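 AlphaLISA: purified SET7 in modified Tris buffer 15 min at room temperature, compounds added in DMSO, then substrate solution added for 60 min. Acceptor and donor beads incubated 60 min at room temperature in the dark, then Alpha-mode read. Inhibition % = (Max−Signal)/(Max−Min)×100; low control received assay buffer instead of enzyme.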

Test [2] concerns the target T1, Histone-lysine N-methyltransferase SETD7. As to the kind of experiment: Competitive inhibition of SET7 (unknown origin) after 60 mins by AlphaLISA method in presence of SAM. (In Alpha technology, singlet oxygen from a donor bead excites a nearby acceptor bead.)
In another test the test system is MCF7. As to the kind of experiment: cells. The conditions noted are these: Homo sapiens, MCF7, 120 h.
The subject of a further test is HL-60. Put plainly: cells. The conditions noted are these: Homo sapiens, HL-60, 120 h.
The target of test [3] is DNMT3A2/3L complex (Homo sapiens) (UniProt Q9Y6K1+Q9UJW3). Put plainly: Inhibition of DNMT3A/3L (unknown origin) using IDT-01 sequence 1/IDT-01 sequence 2 as substrate at 100 uM preincubated for 15 mins followed by substrate addition measured after 4 hrs by liquid scintillation counting analysis relative to control. Type of test: protein-complex assay. The method in brief: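 Radioactive methylation assay in modified Tris buffer with IDT-01 Sequence 1 and Sequence 2 as substrates. Enzyme preincubated 15 min at room temperature before substrate added. After 4 h at room temperature, stopped with cold SAM, then transferred to FlashPlate and read by liquid scintillation counting.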

The target of test [4] is T2, N-lysine methyltransferase KMT5A (Homo sapiens) (UniProt Q9NQR1).
T2 sequence (whole entry): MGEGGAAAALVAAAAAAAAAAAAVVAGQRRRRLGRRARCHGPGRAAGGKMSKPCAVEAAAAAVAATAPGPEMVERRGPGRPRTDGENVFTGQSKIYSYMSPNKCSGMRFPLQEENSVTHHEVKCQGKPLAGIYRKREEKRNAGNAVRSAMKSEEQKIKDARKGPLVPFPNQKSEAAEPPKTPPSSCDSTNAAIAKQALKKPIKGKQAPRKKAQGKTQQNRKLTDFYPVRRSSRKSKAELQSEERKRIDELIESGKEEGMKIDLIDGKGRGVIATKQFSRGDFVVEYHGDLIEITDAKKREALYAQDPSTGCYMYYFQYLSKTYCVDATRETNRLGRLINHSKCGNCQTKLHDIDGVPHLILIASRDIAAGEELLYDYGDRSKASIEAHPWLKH
As to the kind of experiment: Inhibition of SETD8 (unknown origin) at 100 uM preincubated for 15 mins measured after 120 mins by microbeta counting analysis in presence of [3H]-SAM relative to control. A digest of the protocol: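 Compounds added in DMSO and enzyme held 15 min at room temperature in modified Tris buffer. Reaction started with peptide plus [3H]-SAM and stopped with cold SAM after 120 min. Transferred to streptavidin FlashPlate for at least 60 min, washed with water/0.1% Tween-20, then counted.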

Test [5] concerns the target Histone-lysine N-methyltransferase EZH2 (Homo sapiens) (UniProt Q15910). As to the kind of experiment: Inhibition of EZH2 (unknown origin) using H3K27me peptide as substrate at 100 uM preincubated for 15 mins followed by substrate/[3H]SAM addition by liquid scintillation counting analysis relative to control. The method in brief:
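Enzyme in modified Tris buffer, 15 min at room temperature, then H3K27me peptide plus [3H]-SAM added to start. Stopped with cold SAM (final 0.5 mM), transferred to FlashPlate for at least 1 h at room temperature, washed with water/0.1% Tween-20, then scintillation counting.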

Test [6] has as its target Histone-lysine N-methyltransferase, H3 lysine-79 specific (Homo sapiens) (UniProt Q8TEK3). As to the kind of experiment: Inhibition of DOT1L (unknown origin) at 100 uM preincubated for 15 mins followed by oligonucleosomes/SAM addition measured after 30 mins by AlphaLISA method relative to control.
Another test relates to MV4-11. Put plainly: Cytotoxicity against human MV4-11 cells assessed as inhibition of cell proliferation after 120 hrs by alamar blue assay. The test is classed as functional, cell-based. The method in brief: (§1)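 Cells seeded at approximately 2*10^4 per well in 100 µL medium, grown overnight, then exposed for about 120 h to 0–100 µM in DMSO. MCF7 and HCT116 read by MTT: 2 h at 37 °C, crystals dissolved in DMSO, absorbance 490 nm with 630 nm reference. HL60, MV4-11 and DHL4 read by alamarBlue, fluorescence ex 544/em 590 nm. Signals normalized to control wells.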
On the technique in general: The colour change of resazurin is a common sign of viable cells or microbes.

In another test the test system is SUD4. As to the kind of experiment: Cytotoxicity against human SU-DHL4 cells assessed as inhibition of cell proliferation after 120 hrs by alamar blue assay. The test is classed as functional, cell-based. The method in brief: as §1
Test [7] has as its target T3, Histone-lysine N-methyltransferase EHMT2 (Homo sapiens) (UniProt Q96KQ7).
T3 sequence (whole entry): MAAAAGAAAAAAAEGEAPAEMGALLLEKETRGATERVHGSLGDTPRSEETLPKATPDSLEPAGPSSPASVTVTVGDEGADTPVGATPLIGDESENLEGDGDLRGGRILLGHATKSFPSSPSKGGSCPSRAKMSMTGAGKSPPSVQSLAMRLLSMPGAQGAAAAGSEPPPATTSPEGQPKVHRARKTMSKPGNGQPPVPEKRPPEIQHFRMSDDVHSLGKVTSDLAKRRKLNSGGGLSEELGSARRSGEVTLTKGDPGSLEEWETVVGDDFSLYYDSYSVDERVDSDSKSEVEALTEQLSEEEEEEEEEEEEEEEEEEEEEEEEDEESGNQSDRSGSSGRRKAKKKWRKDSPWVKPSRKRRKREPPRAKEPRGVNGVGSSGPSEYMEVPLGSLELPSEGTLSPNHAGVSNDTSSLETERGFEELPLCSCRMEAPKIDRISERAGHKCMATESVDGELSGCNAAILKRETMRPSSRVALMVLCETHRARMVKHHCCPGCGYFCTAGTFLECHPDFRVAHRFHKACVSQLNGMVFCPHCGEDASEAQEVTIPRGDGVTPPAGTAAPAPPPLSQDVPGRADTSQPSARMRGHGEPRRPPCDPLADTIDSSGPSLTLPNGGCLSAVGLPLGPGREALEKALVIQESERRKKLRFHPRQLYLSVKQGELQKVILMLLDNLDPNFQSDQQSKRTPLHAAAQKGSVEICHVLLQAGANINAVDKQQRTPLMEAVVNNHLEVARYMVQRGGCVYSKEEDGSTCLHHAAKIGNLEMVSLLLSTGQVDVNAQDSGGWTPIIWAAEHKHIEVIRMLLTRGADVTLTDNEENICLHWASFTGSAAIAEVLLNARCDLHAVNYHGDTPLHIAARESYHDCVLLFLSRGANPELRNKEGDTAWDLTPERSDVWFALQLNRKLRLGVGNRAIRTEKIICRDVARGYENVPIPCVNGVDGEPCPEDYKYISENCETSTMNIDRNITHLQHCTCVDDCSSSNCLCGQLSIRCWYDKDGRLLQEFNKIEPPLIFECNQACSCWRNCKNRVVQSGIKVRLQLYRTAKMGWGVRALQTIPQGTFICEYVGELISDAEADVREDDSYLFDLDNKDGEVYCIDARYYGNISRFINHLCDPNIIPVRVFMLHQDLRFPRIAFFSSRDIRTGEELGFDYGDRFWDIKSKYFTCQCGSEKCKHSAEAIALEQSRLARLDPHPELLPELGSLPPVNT
Put plainly: Inhibition of G9a (unknown origin) at 100 uM preincubated for 15 mins followed by substrate addition measured after 60 mins by AlphaLISA method relative to control. A digest of the protocol: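 AlphaLISA in modified Tris buffer: compounds (DMSO) with enzyme 15 min at room temperature, then substrate mix added for 60 min at room temperature. Acceptor and donor bead mix added for 60 min in subdued light, then Alpha signal read.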

The target of test [8] is Histone-lysine N-methyltransferase, H3 lysine-36 specific (Homo sapiens) (UniProt Q96L73). As to the kind of experiment: Inhibition of NSD1 (unknown origin) at 100 uM preincubated for 15 mins followed by substrate/[3H]-SAM addition measured after 4 hrs by liquid scintillation counting analysis relative to control. The method in brief:
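Enzyme in modified Tris buffer, 15 min at room temperature, then substrate and [3H]-SAM added. After 4 h, cold SAM stop, transfer to PEI-pretreated GF/B filter plate, water washes under vacuum, then scintillation counting.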

Test [9] addresses DNA (cytosine-5)-methyltransferase 1 (Homo sapiens) (UniProt P26358). As to the kind of experiment: Inhibition of DNMT1 (unknown origin) using poly(dI-DC) as substrate at 100 uM preincubated for 15 mins followed by substrate and [3H]SAM addition measured after 120 mins by microbeta counting analysis relative to control. The method in brief:
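Radioactive methylation assay in modified Tris buffer with poly(dI-dC) substrate. Enzyme held 15 min at room temperature, then substrate and [3H]-SAM added. Reaction run 120 min at 37 °C, then moved to 0.5% PEI-pretreated filter plates, washed with water under vacuum and counted. Maximum = enzyme plus substrate; minimum = substrate only.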

A further test concerns HCT-116. Put plainly: Cytotoxicity against human HCT116 cells assessed as inhibition of cell proliferation after 120 hrs by MTT assay. For orientation: Tetrazolium dyes change colour on reduction, which living cells bring about.

The structures appear in SMILES notation. Calls of active or inactive are those of the source. The rule behind the calls is not given here.

Chain of Histone-lysine N-methyltransferase EZH2 (Homo sapiens) (Q15910 whole entry, looked up): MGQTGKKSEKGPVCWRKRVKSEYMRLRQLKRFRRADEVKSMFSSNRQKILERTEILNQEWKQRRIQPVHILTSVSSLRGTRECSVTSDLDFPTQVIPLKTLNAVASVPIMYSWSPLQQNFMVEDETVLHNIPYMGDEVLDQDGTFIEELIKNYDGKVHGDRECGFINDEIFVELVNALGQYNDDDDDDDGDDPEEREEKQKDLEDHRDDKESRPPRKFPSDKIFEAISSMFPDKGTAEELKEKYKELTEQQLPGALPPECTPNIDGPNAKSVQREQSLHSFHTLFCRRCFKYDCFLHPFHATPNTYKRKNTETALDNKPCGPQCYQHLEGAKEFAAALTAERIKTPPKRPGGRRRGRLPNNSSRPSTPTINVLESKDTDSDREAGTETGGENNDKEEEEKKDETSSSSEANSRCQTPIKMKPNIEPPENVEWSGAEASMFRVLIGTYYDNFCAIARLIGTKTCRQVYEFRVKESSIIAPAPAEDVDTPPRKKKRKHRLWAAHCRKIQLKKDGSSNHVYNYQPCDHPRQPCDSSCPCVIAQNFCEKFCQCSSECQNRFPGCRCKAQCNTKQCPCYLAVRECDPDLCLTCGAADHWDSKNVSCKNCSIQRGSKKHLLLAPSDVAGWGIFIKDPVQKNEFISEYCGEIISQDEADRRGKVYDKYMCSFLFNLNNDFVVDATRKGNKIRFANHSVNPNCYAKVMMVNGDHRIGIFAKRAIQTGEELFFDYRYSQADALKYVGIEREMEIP
Chain of DNA (cytosine-5)-methyltransferase 1 (Homo sapiens) (P26358 whole entry): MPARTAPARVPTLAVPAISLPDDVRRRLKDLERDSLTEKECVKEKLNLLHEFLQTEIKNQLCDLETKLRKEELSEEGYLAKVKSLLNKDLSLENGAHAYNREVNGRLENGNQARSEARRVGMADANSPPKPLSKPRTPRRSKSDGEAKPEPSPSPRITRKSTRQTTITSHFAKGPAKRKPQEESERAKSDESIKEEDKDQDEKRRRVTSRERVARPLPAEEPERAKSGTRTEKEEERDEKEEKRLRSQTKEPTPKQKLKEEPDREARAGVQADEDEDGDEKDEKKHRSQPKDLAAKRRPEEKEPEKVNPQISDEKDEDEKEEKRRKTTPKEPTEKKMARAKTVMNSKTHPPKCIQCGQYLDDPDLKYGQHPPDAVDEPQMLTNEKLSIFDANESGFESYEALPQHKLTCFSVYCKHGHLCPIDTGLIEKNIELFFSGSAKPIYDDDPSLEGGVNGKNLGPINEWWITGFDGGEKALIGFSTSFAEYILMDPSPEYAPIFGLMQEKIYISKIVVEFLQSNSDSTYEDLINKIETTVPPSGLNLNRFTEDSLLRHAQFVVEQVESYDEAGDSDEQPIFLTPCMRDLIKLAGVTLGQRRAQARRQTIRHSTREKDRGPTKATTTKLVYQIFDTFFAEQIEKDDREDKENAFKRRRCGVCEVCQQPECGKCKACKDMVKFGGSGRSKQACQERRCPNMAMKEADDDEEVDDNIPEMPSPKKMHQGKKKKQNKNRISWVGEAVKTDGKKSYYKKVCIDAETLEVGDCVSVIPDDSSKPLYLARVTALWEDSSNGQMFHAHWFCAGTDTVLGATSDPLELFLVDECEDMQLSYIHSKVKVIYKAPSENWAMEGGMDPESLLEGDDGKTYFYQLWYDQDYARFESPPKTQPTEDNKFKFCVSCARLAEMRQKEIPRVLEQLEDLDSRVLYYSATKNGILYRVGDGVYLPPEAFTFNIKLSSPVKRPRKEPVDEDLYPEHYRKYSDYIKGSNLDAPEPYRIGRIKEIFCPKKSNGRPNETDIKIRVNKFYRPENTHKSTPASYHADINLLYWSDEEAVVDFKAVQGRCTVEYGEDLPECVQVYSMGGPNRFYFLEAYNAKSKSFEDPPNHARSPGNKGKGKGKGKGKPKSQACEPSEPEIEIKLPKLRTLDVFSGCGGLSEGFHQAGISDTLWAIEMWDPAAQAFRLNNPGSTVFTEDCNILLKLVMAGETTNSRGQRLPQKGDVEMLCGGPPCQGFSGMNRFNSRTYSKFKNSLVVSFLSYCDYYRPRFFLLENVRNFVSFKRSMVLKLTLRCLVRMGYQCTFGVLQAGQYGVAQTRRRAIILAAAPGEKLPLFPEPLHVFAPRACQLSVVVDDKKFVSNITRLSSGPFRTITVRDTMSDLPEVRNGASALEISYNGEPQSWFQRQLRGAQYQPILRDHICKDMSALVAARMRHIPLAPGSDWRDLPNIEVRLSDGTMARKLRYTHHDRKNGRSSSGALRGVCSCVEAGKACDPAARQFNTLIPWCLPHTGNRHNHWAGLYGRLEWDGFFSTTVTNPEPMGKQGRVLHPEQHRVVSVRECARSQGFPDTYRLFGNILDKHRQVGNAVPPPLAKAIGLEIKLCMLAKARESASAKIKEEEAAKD
Chain of Histone-lysine N-methyltransferase, H3 lysine-36 specific (Homo sapiens) (Q96L73 whole entry): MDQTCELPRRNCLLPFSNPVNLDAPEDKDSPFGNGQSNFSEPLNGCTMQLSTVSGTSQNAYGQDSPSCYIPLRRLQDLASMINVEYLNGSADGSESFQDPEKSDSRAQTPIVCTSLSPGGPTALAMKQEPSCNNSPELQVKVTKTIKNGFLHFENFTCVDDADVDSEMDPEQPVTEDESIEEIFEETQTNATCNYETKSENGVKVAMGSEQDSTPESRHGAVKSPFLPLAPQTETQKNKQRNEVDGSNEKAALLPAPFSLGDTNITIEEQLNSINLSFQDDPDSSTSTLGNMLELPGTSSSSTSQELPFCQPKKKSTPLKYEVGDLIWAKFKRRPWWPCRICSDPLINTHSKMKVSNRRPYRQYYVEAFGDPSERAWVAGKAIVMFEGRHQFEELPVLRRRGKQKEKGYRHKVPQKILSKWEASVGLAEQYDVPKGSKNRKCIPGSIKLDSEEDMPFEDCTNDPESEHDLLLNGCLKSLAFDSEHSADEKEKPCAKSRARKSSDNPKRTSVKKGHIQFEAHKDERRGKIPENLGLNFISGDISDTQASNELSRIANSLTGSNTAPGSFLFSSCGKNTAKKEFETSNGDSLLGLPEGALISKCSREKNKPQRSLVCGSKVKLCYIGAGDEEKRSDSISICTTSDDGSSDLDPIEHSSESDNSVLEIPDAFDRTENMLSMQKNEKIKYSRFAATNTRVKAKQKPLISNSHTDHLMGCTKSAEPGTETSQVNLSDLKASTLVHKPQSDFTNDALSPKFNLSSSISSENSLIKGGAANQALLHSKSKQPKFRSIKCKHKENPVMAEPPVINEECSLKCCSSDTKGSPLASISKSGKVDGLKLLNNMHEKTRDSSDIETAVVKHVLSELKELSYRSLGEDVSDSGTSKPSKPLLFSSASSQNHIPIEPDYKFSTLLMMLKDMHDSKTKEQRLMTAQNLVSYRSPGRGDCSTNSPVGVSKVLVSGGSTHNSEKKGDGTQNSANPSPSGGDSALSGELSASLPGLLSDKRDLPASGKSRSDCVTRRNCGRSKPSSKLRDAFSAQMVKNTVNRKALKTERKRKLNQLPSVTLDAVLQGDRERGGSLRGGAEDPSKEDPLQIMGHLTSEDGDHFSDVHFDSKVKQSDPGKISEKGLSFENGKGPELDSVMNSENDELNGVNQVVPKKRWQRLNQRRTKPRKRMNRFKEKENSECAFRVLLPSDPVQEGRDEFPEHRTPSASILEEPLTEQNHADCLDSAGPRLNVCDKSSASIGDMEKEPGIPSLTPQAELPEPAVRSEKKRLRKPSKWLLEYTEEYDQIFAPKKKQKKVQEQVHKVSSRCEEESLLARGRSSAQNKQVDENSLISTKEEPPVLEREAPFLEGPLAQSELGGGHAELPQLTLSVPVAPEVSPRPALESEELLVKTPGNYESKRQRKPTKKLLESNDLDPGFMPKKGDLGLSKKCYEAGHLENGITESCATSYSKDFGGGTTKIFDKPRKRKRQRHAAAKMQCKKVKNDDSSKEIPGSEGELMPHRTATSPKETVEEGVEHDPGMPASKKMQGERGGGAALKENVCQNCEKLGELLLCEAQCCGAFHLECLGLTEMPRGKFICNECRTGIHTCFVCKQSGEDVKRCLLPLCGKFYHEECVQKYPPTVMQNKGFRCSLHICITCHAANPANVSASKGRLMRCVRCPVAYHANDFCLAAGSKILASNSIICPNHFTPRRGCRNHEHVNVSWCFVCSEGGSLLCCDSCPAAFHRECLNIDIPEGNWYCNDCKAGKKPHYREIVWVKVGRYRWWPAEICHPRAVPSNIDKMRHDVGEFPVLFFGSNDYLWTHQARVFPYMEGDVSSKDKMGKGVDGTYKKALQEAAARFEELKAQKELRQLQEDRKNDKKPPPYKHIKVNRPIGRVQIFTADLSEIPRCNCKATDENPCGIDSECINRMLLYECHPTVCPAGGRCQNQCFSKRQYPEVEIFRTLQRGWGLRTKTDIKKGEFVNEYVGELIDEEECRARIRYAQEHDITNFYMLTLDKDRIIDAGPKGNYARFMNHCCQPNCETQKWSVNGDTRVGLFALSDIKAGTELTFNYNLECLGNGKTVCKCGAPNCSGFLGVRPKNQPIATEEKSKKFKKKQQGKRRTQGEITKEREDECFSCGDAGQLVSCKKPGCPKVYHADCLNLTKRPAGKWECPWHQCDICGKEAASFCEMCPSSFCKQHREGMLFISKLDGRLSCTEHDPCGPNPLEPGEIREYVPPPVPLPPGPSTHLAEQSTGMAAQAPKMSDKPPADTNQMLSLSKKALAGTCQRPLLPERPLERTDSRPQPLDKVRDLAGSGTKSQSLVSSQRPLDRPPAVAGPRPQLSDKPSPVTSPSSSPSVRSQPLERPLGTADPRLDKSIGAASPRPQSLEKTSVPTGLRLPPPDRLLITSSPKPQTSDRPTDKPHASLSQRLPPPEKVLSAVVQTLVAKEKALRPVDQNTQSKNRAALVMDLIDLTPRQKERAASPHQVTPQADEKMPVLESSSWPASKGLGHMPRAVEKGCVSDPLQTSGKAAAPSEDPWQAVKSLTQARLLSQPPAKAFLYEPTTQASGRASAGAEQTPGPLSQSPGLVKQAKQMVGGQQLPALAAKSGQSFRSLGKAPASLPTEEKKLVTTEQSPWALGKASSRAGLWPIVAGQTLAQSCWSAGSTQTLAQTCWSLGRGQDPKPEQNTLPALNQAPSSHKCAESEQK

As for `CN1CCC(=C2c3ccccc3C=Cc3ccccc32)CC1` [CYPROHEPTADINE], 20 µM corresponded to half-maximal inhibition in test [1] (IC50).

For the molecule `O=C(Nc1cccc([N+](=O)[O-])c1)c1ccc2c(c1)OCO2`, in test [2], the IC50 (commonly the concentration needed to halve the response being measured) turned out to be 61.7 µM.

Turning to `CCOC(=O)c1c(N)sc(C(=O)Nc2cccc([N+](=O)[O-])c2)c1C`, the IC50 was 10.9 µM with MCF7, 16.4 µM with HL-60 and 4.59 µM in [2]. Further, the inhibition (usually the relative decrease from the control value, in per cent) was -4.25% in test [3]; 40.9% in test [4]; 19.6% in test [5]; -5.42% in [6]; “Dose-dependent effect” with MV4-11; -0.71% in [7]. Moreover, the inhibition in test [8] stood at 27.2%; in test [9] it was 16.1%. Moreover, the inhibition result with SUD4 and in the test with HCT-116 was “inactive” throughout.

On to `COC(=O)c1c(N)sc(C(=O)Nc2cccc([N+](=O)[O-])c2)c1C`, for which the inhibition is 45.5% in test [4]; 19.6% in [5]; 29.9% in test [7]; 25.1% in test [8]; 9.82% in [9]. Also, in [2], the IC50 stood at 4.88 µM.
